Common to all, as to assay type: functional
Experiment [1] deals with Listeria monocytogenes. The experiment is described as follows: Antibacterial activity against 10^7 CFU/ml wild-type Listeria monocytogenes EGD-e Serovar 1/2a at 1 ug after 16 hrs by disk diffusion assay. Conditions: read-out: IZ. The essentials:
(§1)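 Stationary-phase (16 h) cultures diluted to 10^7 CFU/ml and swabbed onto TSA-YE agar. Six-millimetre disks infused with antibiotic placed on plates. Inhibition zones measured after overnight (16 h) growth. Strains grown at 37°C in tryptic soy broth with yeast extract.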

In experiment [2] the test system is Listeria monocytogenes. The experiment is described as follows: Antibacterial activity against 10^7 CFU/ml telA-deficient Listeria monocytogenes EGD-e Serovar 1/2a […] after 16 hrs by disk diffusion assay. The settings on record: read-out: IZ. The essentials: as §1
On the technique in general: Agar diffusion results depend on both activity and mobility in agar.

In experiment [3] the test system is Listeria monocytogenes. The experiment is described as follows: Antibacterial activity against 10^7 CFU/ml wild-type Listeria monocytogenes EGD-e Serovar 1/2a at 30 ug after 16 hrs by disk diffusion assay. The settings on record: read-out: IZ. A digest of the protocol: (§2)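 Stationary-phase (16 h) cultures were diluted to 10^7 CFU/ml and swabbed onto TSA-YE. 6-mm disks carrying a single antibiotic were laid on the agar. Zones of inhibition were measured after overnight (16 h) growth.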

The subject of experiment [4] is Listeria monocytogenes. The experiment is described as follows: Antibacterial activity against 10^7 CFU/ml telA-deficient Listeria monocytogenes EGD-e Serovar 1/2a at 30 ug after 16 hrs by disk diffusion assay. Conditions: read-out: IZ. The essentials: as §2
Experiment [5] deals with Listeria monocytogenes. The experiment is described as follows: Antibacterial activity against 10^5 CFU/ml telA-deficient Listeria monocytogenes EGD-e Serovar 1/2a after 16 hrs by two fold serial dilution method. The essentials: (§3)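 Broth microdilution in TSB-YE: 2-fold serial dilutions of antimicrobial mixed 1:1 with target cells at 10^5 CFU/ml. Incubated 20 h for HPLC-purified nisin A, 16 h for other antimicrobials. MIC is the lowest concentration giving no visible growth. For nisin and gallidermin, the μg/ml value is converted from a μM value.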

Experiment [6] relates to Listeria monocytogenes. The experiment is described as follows: Ratio of MIC wild-type Listeria monocytogenes EGD-e Serovar 1/2a to MIC for telA-deficient Listeria monocytogenes EGD-e Serovar 1/2a. The essentials: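 Both MICs come from the TSB-YE 2-fold broth microdilution (10^5 CFU/ml; 20 h for purified nisin A, 16 h for others). The ratio compares the parent EGDe MIC with the ΔtelA MIC.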

Experiment [7] has as its system Listeria monocytogenes. The experiment is described as follows: Antibacterial activity against 10^5 CFU/ml wild-type Listeria monocytogenes EGD-e Serovar 1/2a after 16 hrs by two fold serial dilution method. A digest of the protocol: as §3
Experiment [8] relates to Listeria monocytogenes. Nature of the experiment: Antibacterial activity against 10^7 CFU/ml wild-type Listeria monocytogenes EGD-e Serovar 1/2a at 5 ug after 16 hrs by disk diffusion assay. Conditions: read-out: IZ. The essentials:
as §2

Experiment [9] has as its system Listeria monocytogenes. Nature of the experiment: Antibacterial activity against 10^7 CFU/ml telA-deficient Listeria monocytogenes EGD-e Serovar 1/2a at 5 ug after 16 hrs by disk diffusion assay. The settings on record: read-out: IZ. A digest of the protocol: as §2
The test system of experiment [10] is Listeria monocytogenes. The experiment is described as follows: Antibacterial activity against 10^7 CFU/ml wild-type Listeria monocytogenes EGD-e Serovar 1/2a […] after 16 hrs by disk diffusion assay. Conditions: read-out: IZ. A digest of the protocol: as §2
Experiment [11] deals with Listeria monocytogenes. Nature of the experiment: Antibacterial activity against 10^7 CFU/ml telA-deficient Listeria monocytogenes EGD-e Serovar 1/2a at 10 ug after 16 hrs by disk diffusion assay. The settings on record: read-out: IZ. A digest of the protocol: as §2

Each structure is given as a SMILES string. ≈ marks a conversion by molar mass, not a printed value. Bridge positions count the residues as written; N and C are the ends. Square brackets hold non-standard residues; d marks the D form. Peptide text beside a SMILES is read from it. * marks the point of attachment. Ileψ(thiazoline)Cys = CC[C@H](C)[C@H](N)C1=N[C@H](C(=O)*)CS1; dOrn = NCCC[C@@H](N)C(=O)O

As a reminder, the MIC is the lowest concentration found to suppress growth. Read a high MIC as a need for much substance.

`Cc1onc(-c2ccccc2)c1C(=O)N[C@@H]1C(=O)N2[C@@H]1SC(C)(C)[C@@H]2C(=O)O` [OXACILLIN]: the zone of inhibition at 1 µg/disc in the experiment with Listeria monocytogenes [1] is 10.7 mm; in the experiment with Listeria monocytogenes [2], 12.3 mm.

Regarding `CO/N=C(\C(=O)N[C@@H]1C(=O)N2C(C(=O)O)=C(COC(C)=O)CS[C@H]12)c1csc(N)n1` [CEFOTAXIME], the zone of inhibition at 30 µg/disc with Listeria monocytogenes [3] stood at 21.3 mm; in the experiment with Listeria monocytogenes [4] it was 23.7 mm. In addition, the MIC against Listeria monocytogenes [5] worked out at 1 µg/mL (≈ 2.2 µM); in the experiment with Listeria monocytogenes [7], 2 µg/mL (≈ 4.39 µM). For the same compound, the fold change (FC) with Listeria monocytogenes [6] was found to be 2.

On to `CO/N=C(\C(=O)N[C@@H]1C(=O)N2C(C(=O)O)=C(COC(N)=O)CS[C@H]12)c1ccco1` [CEFUROXIME], for which the values for the zone of inhibition at 30 µg/disc in the experiment with Listeria monocytogenes [3] and in the experiment on Listeria monocytogenes [4] were 21.1 mm and 24.4 mm, respectively. Besides, the MIC against Listeria monocytogenes [5] was found to be 1.44 µg/mL (≈ 3.39 µM); against Listeria monocytogenes [7], 2.87 µg/mL (≈ 6.76 µM). Also, the fold change (FC) with Listeria monocytogenes [6] worked out at 2.

As to `COc1cccc(OC)c1C(=O)N[C@@H]1C(=O)N2[C@@H]1SC(C)(C)[C@@H]2C(=O)O` [METHICILLIN], the zone of inhibition at 5 µg/disc in the experiment on Listeria monocytogenes [8] turned out to be 25.6 mm; in the experiment with Listeria monocytogenes [9] it was 26.7 mm.

With `CC[C@H](C)[C@H](N)C1=N[C@H](C(=O)N[C@@H](CC(C)C)C(=O)N[C@H](CCC(=O)O)C(=O)N[C@H](C(=O)N[C@H]2CCCCNC(=O)[C@H](CC(N)=O)NC(=O)[C@@H](CC(=O)O)NC(=O)[C@H](Cc3cnc[nH]3)NC(=O)[C@@H](Cc3ccccc3)NC(=O)[C@H]([C@@H](C)CC)NC(=O)[C@@H](CCCN)NC2=O)[C@@H](C)CC)CS1` [BACITRACIN] ({Ileψ(thiazoline)Cys}-L[dE]IK[dOrn]I[dF]H[dD]N; lactam 4-C), the figures for the MIC in the experiment with Listeria monocytogenes [5] and with Listeria monocytogenes [7] were 128 µg/mL (≈ 90 µM) and 256 µg/mL (≈ 180 µM), respectively. Moreover, the fold change (FC) in the experiment on Listeria monocytogenes [6] was 2. Further, the zone of inhibition at 10 µg/disc stood at 12.5 mm in the experiment with Listeria monocytogenes [10] and 15.1 mm in the experiment with Listeria monocytogenes [11].

As for `C/C=C(/NC(=O)[C@H](CCCCN)NC(=O)[C@H](C)NC(=O)[C@H]1CS[C@@H](C)[C@@H](NC(=O)[C@H]2CSC[C@@H](NC(=O)[C@H](C)NC(=O)[C@@H](N)[C@@H](C)CC)C(=O)N[C@@H](CCCCN)C(=O)N[C@@H](Cc3ccccc3)C(=O)N[C@@H](CC(C)C)C(=O)N2)C(=O)N2CCC[C@H]2C(=O)NCC(=O)N1)C(=O)NCC(=O)N[C@@H]1CSC[C@H]2NC(=O)[C@H](Cc3ccc(O)cc3)NC(=O)[C@@H](CS/C=C/NC2=O)NC(=O)[C@H](CC(N)=O)NC(=O)[C@H](Cc2ccccc2)NC1=O` [GALLIDERMIN], the figures for the MIC with Listeria monocytogenes [5] and with Listeria monocytogenes [7] were 0.246 µg/mL (≈ 0.114 µM) and 1.97 µg/mL (≈ 0.91 µM), respectively. In the experiment with Listeria monocytogenes [6], the fold change (FC) was determined as 8.

Values taken from ChEMBL document CHEMBL1671746, “TelA contributes to the innate resistance of Listeria monocytogenes to nisin and other cell wall-acting antibiotics” (2010).
